Only some compounds are listed: those with a hit (about 4% of all), similar ones and a draw of the others.
TAAR1 agonist: human TAAR1 agonists, primary screen, Fluo-8 calcium fluorescence, CHO RD-HGA16 cells | Trace amine-associated receptor 1 (Homo sapiens), Q96RJ0 | vehicle wells 0%, saturating PEA agonist 100% | activation, % at 3 µM | 0.99% of 360,000 active;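 active = activation above the mean activation of all test compounds in the run plus 3 SD, cut at about 38% in these data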
Target sequence (Q96RJ0 whole entry, looked up): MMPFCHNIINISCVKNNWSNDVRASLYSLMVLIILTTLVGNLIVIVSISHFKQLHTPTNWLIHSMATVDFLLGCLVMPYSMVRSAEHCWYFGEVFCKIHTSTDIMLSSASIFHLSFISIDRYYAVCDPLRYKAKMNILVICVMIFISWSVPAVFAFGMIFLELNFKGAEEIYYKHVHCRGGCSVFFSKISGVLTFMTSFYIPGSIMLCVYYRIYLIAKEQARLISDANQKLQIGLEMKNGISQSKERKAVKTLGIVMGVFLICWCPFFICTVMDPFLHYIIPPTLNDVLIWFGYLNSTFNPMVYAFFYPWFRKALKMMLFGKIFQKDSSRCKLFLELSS
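Test system: RD-HGA16 (CHO) cells co-expressing Gα16 and hTAAR1; dosing: one-point dosing at 3 µM (nominal); timing: 17-24 h seeding, 75 min 37 °C dye, 30 min RT; signal: kinetic Fluo-8 calcium fluorescence; read-out basis: % activation relative to PEA EC100 response; controls: DMSO and PEA EC100; replicates: n 1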
OX1R antag-1: antagonists of human orexin 1 receptor (OX1R). OX1R-expressing cells, FRET antagonist read-out. inhibition, % at 6.6 µM. 1.8% of 330,000 active. AID 485270, 2010; in the data active = inhibition mostly above about 38%, no sharp cut-off; inactive = mostly below about 40%;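 note: 0% = agonist challenge alone and 100% = reference antagonist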
CHO parental Ca: ATP-evoked calcium signal inhibitors, parental CHO, primary screen, counter-screen for OX1R antagonist project, cell-based, fluorescence, Fluo-8 calcium dye. parental CHO-K1, ATP-induced calcium, Fluo-8 fluorescence. inhibition, % at 5.6 µM. 0.63% of 330,000 active;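 active = inhibition above that plate's mean sample inhibition plus 3 SD, cut at about 26% in these data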;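 note: 0% = ATP-challenged DMSO wells and 100% = DMSO wells without ATP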
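Test system: parental CHO cells; detection: calcium-sensitive Fluo-8 fluorescence; evaluation: percent inhibition of calcium signal; also added: ATP as calcium-mobilizing challenge; repeats: one well per compound; control set: ATP-challenged DMSO wells low, unchallenged DMSO wells high; compound: single nominal dose of 5.6 µM per compound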
TAAR1 antagonist: human TAAR1 antagonists, primary screen, Fluo-8 calcium fluorescence, CHO RD-HGA16 cells. inhibition, % at 3 µM. AID 624466, 2012. 1.5% of 360,000 active. antagonist;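 active = inhibition above a per-plate cutoff, the mean inhibition of test compounds on that plate plus 3 SD, cut at about 49% in these data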;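 note: 0% = DMSO plus EC80 beta-PEA response and 100% = DMSO alone without agonist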
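Test system: RD-HGA16 CHO cells with stable hTAAR1 and Gα16 / Probe or stimulus: EC80 β-phenethylamine stimulus / Times: seeding 17-24 h prior, 75-min 37 °C, 30-min RT dye loading / Detection: Fluo-8 calcium-sensitive fluorescence / Read-out basis: % inhibition scaled between DMSO and EC80 PEA controls / Repeats: singlicate, one well per test compound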
OX1R antag-2: OX1R (HCRTR1) antagonists, primary screen, fluorescence, CHO/OX1R cells, Fluo-8 calcium, orexin A; Orexin/Hypocretin receptor type 1 (Homo sapiens), O43613; Fluo-8 calcium fluorescence; inhibition, % at 5 µM; 0.43% of 330,000 active; AID 434989, 2010;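 active = inhibition above its plate's threshold, mean inhibition of all tested compounds on the plate plus 3 SD, cut at about 37% in these data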;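 note: 0% = orexin A challenge wells and 100% = SB-334867-A antagonist wells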
The depositor's hits bear a star.

For CCN(CC)c1ccc(S(=O)(=O)N2CCOCC2)cc1NC(=O)COC(=O)/C=C/c1ccc(C)o1 the results were TAAR1 agonist 8, OX1R antag-1 8, CHO parental Ca 15, TAAR1 antagonist 65* and OX1R antag-2 3.
O=C(Cc1ccc(Br)cc1)Nc1ccc(S(=O)(=O)N2CCCC2)cc1 was read as TAAR1 agonist 38*, OX1R antag-1 3, CHO parental Ca 1, TAAR1 antagonist 6 and OX1R antag-2 -1.
`C=CC[C@@H](CC(=O)N[C@@H](CO)Cc1ccccc1)C(=O)N[C@@H](COC(=O)[C@@H](CC=C)Cc1ccc(F)cc1)Cc1c[nH]c2ccccc12` gave TAAR1 agonist 1, OX1R antag-1 11, CHO parental Ca -4, TAAR1 antagonist -2 and OX1R antag-2 13.
`COc1cccc(CN(C)C(=O)c2cc(COc3ccc4ncccc4c3)on2)c1` gave TAAR1 agonist 11, OX1R antag-1 40, CHO parental Ca 66*, TAAR1 antagonist 45 and OX1R antag-2 41.
For COc1ccccc1NC(=O)Cn1ccn(-c2cccc3ccccc23)c(=O)c1=O the results were TAAR1 agonist 1, OX1R antag-1 11, CHO parental Ca -10, TAAR1 antagonist 2 and OX1R antag-2 -24.
`C[C@H](CO)N1C[C@H](C)[C@H](CN(C)C(=O)Nc2cccc(C(F)(F)F)c2)OCc2cnnn2CCCC1=O` gave TAAR1 agonist 1 and TAAR1 antagonist 15.
O=C(Cn1nc(C(=O)O)c2ccccc2c1=O)Nc1cccc(S(=O)(=O)N2CCCCC2)c1 was read as TAAR1 agonist 15, OX1R antag-1 28, CHO parental Ca 25, TAAR1 antagonist 21 and OX1R antag-2 60*.
`CN(C)S(=O)(=O)N1CCC(Oc2ccc(C(=O)NC3Cc4ccccc4C3)cc2)CC1` gave TAAR1 agonist 15, OX1R antag-1 13, CHO parental Ca 1, TAAR1 antagonist 58* and OX1R antag-2 -4.
CCOc1ccc(CCNC(=O)CS(=O)Cc2nc(-c3ccccc3C)oc2C)cc1OCC (stereo not given) was read as TAAR1 agonist -2, OX1R antag-1 57*, CHO parental Ca -25, TAAR1 antagonist -29 and OX1R antag-2 16.
Screening C=CCN1[C@@H](C)[C@@H](c2ccccc2)Oc2c(Cl)cccc2S1(=O)=O returned TAAR1 agonist -2 and TAAR1 antagonist -21.
For O=c1[nH]ncc(N/N=C\c2cccnc2)c1Cl the results were TAAR1 agonist 11, OX1R antag-1 28, CHO parental Ca -11, TAAR1 antagonist -16 and OX1R antag-2 10.
For COc1ccc(-c2cc(N)n(S(=O)(=O)Cc3ccccc3)n2)c(OC)c1 the results were TAAR1 agonist -2, OX1R antag-1 61*, CHO parental Ca -19, TAAR1 antagonist 10 and OX1R antag-2 0.
NC(=O)c1cccn1Cc1ccccc1Cl was read as TAAR1 agonist 7, OX1R antag-1 7, CHO parental Ca 1, TAAR1 antagonist -3 and OX1R antag-2 3.
For CCOc1ccc(-c2c(=O)n(OCc3ccccn3)c3ccccc3[n+]2[O-])cc1 the results were TAAR1 agonist 12, OX1R antag-1 62*, CHO parental Ca -8, TAAR1 antagonist -3 and OX1R antag-2 5.
Screening O=C(NCc1ccc(F)cc1)C1CCCN1S(=O)(=O)c1ccccc1C(F)(F)F (stereo not given) returned TAAR1 agonist 11, OX1R antag-1 22, CHO parental Ca -11, TAAR1 antagonist -6 and OX1R antag-2 6.
`Oc1c(C=C2N=c3ccccc3=N2)sc(=S)n1C1CCCC1` gave TAAR1 agonist 5, OX1R antag-1 8, CHO parental Ca -4, TAAR1 antagonist -15 and OX1R antag-2 -2.
Screening N#C/C(=C\c1ccccc1Br)C(=O)NC1CC1 returned TAAR1 agonist 5, OX1R antag-1 7, CHO parental Ca -2, TAAR1 antagonist -21 and OX1R antag-2 -14.
CCCc1cc(=O)[nH]c(Nc2ccc(Cl)cc2)n1 was read as TAAR1 agonist 25, OX1R antag-1 23, CHO parental Ca 79*, TAAR1 antagonist 24 and OX1R antag-2 22.
COc1ccccc1Nc1nc(-c2cccnc2)cs1 was read as TAAR1 agonist 0, OX1R antag-1 38*, CHO parental Ca -19, TAAR1 antagonist -6 and OX1R antag-2 -27.
Screening COc1cc(S(=O)(=O)Nc2cc(C)cc(C)c2)ccc1F returned TAAR1 agonist 1, OX1R antag-1 7, CHO parental Ca -4, TAAR1 antagonist -8 and OX1R antag-2 -24.

Bioassay records as filed in PubChem BioAssay.
